Compound activity deposited in PubChem by several laboratories.
ABCG2 block = ABCG2 efflux pump inhibitors, primary screen, multiplex with ABCB1, IgMXP3 cells, flow cytometry | Broad substrate specificity ATP-binding cassette transporter ABCG2 (Homo sapiens), Q9UNQ0 | inhibition, % at 6.6 µM | JC-1 efflux | 0.1% of 190,000 active | AID 1325, 2008;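 active means inhibition above 80%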;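 further: 0% = DMSO and 100% = nicardipine control wells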
Target sequence (Q9UNQ0 whole entry, looked up): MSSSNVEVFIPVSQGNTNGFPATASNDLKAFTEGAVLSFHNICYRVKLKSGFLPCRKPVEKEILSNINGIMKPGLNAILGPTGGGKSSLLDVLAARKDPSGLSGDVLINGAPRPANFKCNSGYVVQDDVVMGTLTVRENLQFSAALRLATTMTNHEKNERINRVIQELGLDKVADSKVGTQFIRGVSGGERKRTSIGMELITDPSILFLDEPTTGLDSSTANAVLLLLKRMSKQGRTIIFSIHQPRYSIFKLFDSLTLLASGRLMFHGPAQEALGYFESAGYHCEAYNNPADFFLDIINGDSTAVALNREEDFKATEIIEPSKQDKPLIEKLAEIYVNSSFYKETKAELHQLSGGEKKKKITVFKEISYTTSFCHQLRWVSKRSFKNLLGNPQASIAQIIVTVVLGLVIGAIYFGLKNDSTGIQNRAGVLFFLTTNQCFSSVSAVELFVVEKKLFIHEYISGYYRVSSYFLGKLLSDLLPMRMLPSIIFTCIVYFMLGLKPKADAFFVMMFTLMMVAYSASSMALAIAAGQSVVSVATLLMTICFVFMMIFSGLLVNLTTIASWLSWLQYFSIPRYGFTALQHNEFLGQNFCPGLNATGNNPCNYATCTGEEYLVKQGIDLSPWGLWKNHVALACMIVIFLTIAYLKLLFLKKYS
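Test system: IgMXP3 (ABCG2) plus far-red-tagged CCRF-Adr (ABCB1) cells. Reagent: JC-1 dye as substrate. Timing: 10 min exposure at 25 °C with rotation, no wash. Measured by: flow cytometric JC-1 green MFI at 530 nm. Read-out: percent efflux inhibition, scaled nicardipine 100% to DMSO 0%. Control set: nicardipine and DMSO wells.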
PGE2 EP2 inh = human EP2 receptor antagonists, primary screen, TR-FRET cAMP, C6 glioma cells | Prostaglandin E2 receptor EP2 subtype (Homo sapiens), P43116 | C6 glioma cells expressing human EP2; cells stimulated with saturating PGE2 | inhibition, % at 25 µM | 0.52% of 260,000 active;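 active means percent inhibition above 40 after rounding to a whole number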;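 further: rat C6 glioma host cells with rolipram phosphodiesterase inhibitor present; the protocol text gives 20 µM as final concentration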
RBBP9 inhibitor = human RBBP9 inhibitors, primary screen, biochemical, fluorescence polarization, FP-Rh probe, HTS | Serine hydrolase RBBP9 (Homo sapiens), O75884 | recombinant RBBP9 | inhibition, % at 7.94 µM | 0.2% of 220,000 active | AID 1515, 2009;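 active means inhibition above the campaign mean of all tested compounds plus 3 SD, cut at about 14% in these data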;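 further: plate controls were DMSO wells with RBBP9 for no effect and wells lacking RBBP9 protein for full effect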
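System: RBBP9 protein | Quantity: 2.5 µM RBBP9 dispensing solution, before mixing | Reagent: FP-Rh probe, 375 nM dispensing solution | Timing: Enzyme-compound preincubation 30 min, then probe labeling 45 min, 25 °C | Measured by: Fluorescence polarization | Read-out: % inhibition | Replication: One well per compound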
EP2 mod = EP2 receptor modulators, cAMP readout, primary screen, cell-based, HTRF cAMP, PGE2 stimulation; EP2-expressing cells, cAMP HTRF FRET, PGE2 co-stimulation; Prostaglandin E2 receptor EP2 subtype (Homo sapiens), P43116; 0.83% of 260,000 active; induction, % at 25 µM;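 active means compounds whose cAMP rise, as percent of the full-agonist control response, exceeds 60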;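 further: rat C6 glioma line stably carrying human EP2 under a CMV promoter; the protocol text gives 20 µM as final concentration; 100% = response of wells given 1 µM PGE2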
ABCB1 block = ABCB1 efflux pump inhibitors, primary screen, cell-based, multiplex, flow cytometry, ABCG2 counter-screen; ATP-dependent translocase ABCB1 (Homo sapiens), P08183; CCRF-Adr cells, JC-1 efflux; inhibition, % at 6.6 µM; 0.067% of 190,000 active; AID 1326, 2008; in the data active means inhibition above about 40%;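 further: 0% = vehicle and 100% = reference inhibitor; higher value means more JC-1 retained so stronger ABCB1 efflux block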
* hit, by the source's call; ! = a repeat was not active. A selection: hits, their analogues and other compounds. The true share with any hit is near 1.5%.

CCOC(=O)/C(C#N)=C\c1ccc(O)c(OC)c1 was read as ABCG2 block 17, PGE2 EP2 inh 7, RBBP9 inhibitor 5, EP2 mod 0 and ABCB1 block 0.
Screening CCNC(=S)N(CCCN(CC)CC)Cc1cc2cc3c(cc2[nH]c1=O)OCCO3 returned PGE2 EP2 inh 11 and EP2 mod -27.
COC(=O)C1=NN(c2ccc(OC)cc2)C2C(=O)N(c3ccccc3OC)C(=O)C12 (configuration not stated) was read as PGE2 EP2 inh 7, RBBP9 inhibitor -6 and EP2 mod 10.
O=C(c1cc2nc(-c3cccs3)cc(C(F)(F)F)n2n1)N1CCCc2ccccc21 was read as ABCG2 block 100*, PGE2 EP2 inh 12, RBBP9 inhibitor -1, EP2 mod 8 and ABCB1 block 20.
For CCn1c(N2CCC(C(=O)NCc3cccs3)CC2)nc2ccccc21 the results were EP2 mod -46.
CCOC(=O)c1sc2nc3c(SCC(=O)O)cc(C(=O)c4ccccc4O)cn3c(=O)c2c1C was read as ABCG2 block -3, PGE2 EP2 inh 1, RBBP9 inhibitor -13, EP2 mod 54 and ABCB1 block -1.
Screening O=C(CSC1=NS(=O)(=O)c2ccccc21)Nc1ccccc1 returned ABCG2 block 4, PGE2 EP2 inh 17, RBBP9 inhibitor -8, EP2 mod -20 and ABCB1 block 1.
CCN1CCN(C(=O)C2CCN(S(=O)(=O)c3ccc(OC)c(Cl)c3)CC2)CC1 was read as PGE2 EP2 inh 13 and EP2 mod -19.
Screening c1ccc(N(c2ccccc2)c2nc(-n3ccnc3)nc(-n3ccnc3)n2)cc1 returned ABCG2 block 28, PGE2 EP2 inh 67*, RBBP9 inhibitor -2, EP2 mod -46 and ABCB1 block 3.
For CCOc1ccc(S(=O)(=O)Nc2nc3ccccc3nc2-n2ccc(=NC(=O)c3cccs3)cc2)cc1 the results were ABCG2 block 0, PGE2 EP2 inh 45*, RBBP9 inhibitor -9, EP2 mod 0 and ABCB1 block -2.
Screening Oc1cc(O)c2c(c1)O[C@H](c1ccc(O)c(O)c1)[C@@H](O)[C@@H]2c1c(O)cc(O)c2c1O[C@@H](c1ccc(O)c(O)c1)[C@H](O)C2 returned PGE2 EP2 inh 51* and EP2 mod 17.
For CCn1cc(C(=O)N[C@H](Cn2nnc3ccccc32)C(C)C)cn1 the results were EP2 mod -11.
Screening CCOC(=O)c1c(NC(=O)Cc2cccs2)sc2c1CCCC2 returned ABCG2 block 9, PGE2 EP2 inh 1, RBBP9 inhibitor -5, EP2 mod 20 and ABCB1 block 1.
For COc1ccc2cc(CN(Cc3cccs3)C(c3nnnn3C3CCCC3)C(C)C)c(=O)[nH]c2c1 (configuration not stated) the results were PGE2 EP2 inh 8 and EP2 mod 69*.
`CC(C)c1ccc(O)c(O)c(=O)c1` (tested in a mixture with another compound) gave PGE2 EP2 inh 41* and EP2 mod 48.
Screening COc1ccc2c(CC(=O)O)cc(=O)oc2c1 returned PGE2 EP2 inh 7, RBBP9 inhibitor -3 and EP2 mod 20.
Cc1cccc(N=N/C(=C\O)C(=O)c2cccs2)c1 was read as ABCG2 block 29, PGE2 EP2 inh 7, RBBP9 inhibitor -5, EP2 mod 64* and ABCB1 block 0.
CCc1nnc(NS(=O)(=O)c2ccc(NC(=S)NC(=O)/C=C/c3ccc([N+](=O)[O-])cc3)cc2)s1 was read as PGE2 EP2 inh 5, RBBP9 inhibitor -6 and EP2 mod -59.
For O=C(CCn1ncc2ccccc21)NCCc1nc(-c2ccncc2)n[nH]1 the results were PGE2 EP2 inh 6 and EP2 mod -21.
`COc1ccc(-c2noc(CN(C)S(=O)(=O)c3ccccc3)n2)cc1OC` gave PGE2 EP2 inh 10 and RBBP9 inhibitor -7.
`CCCSc1nc2c(c(=O)n(C)c(=O)n2C)n1Cc1cccc(C)c1` gave PGE2 EP2 inh 8 and EP2 mod 28.
`COc1ccc(C2(C(=O)NC(C)c3nc(-c4cccnc4)n[nH]3)CCCC2)cc1` (configuration not stated) gave PGE2 EP2 inh 4 and EP2 mod -1.
For CCn1c(SCC(=O)Nc2ccc(NC(=O)C(C)(C)C)cc2)nnc1-c1cccnc1 the results were PGE2 EP2 inh 14 and EP2 mod -16.
CC(C)OC(=O)c1c(-c2ccc(C(C)C)cc2)csc1NC(=O)C1CCCO1 (configuration not stated) was read as ABCG2 block 55, PGE2 EP2 inh 13, RBBP9 inhibitor -1, EP2 mod 63* and ABCB1 block 4.
Screening Cc1ccc(-c2cc(C(F)F)n3ncc(C(=O)N4c5ccccc5CC4C)c3n2)cc1 (configuration not stated) returned PGE2 EP2 inh 9 and EP2 mod -64.
For CC[C@H](Cn1nnn(-c2ccccc2)c1=O)NC(=O)Cc1n[nH]c(=O)c2ccccc12 the results were PGE2 EP2 inh 6 and EP2 mod -14.
Screening CC(C)C(=O)N1CCN(c2ccc(NC(=O)COc3ccccc3[N+](=O)[O-])cc2)CC1 returned ABCG2 block 10, PGE2 EP2 inh 44*, RBBP9 inhibitor -4, EP2 mod -34 and ABCB1 block 2.
Screening Cn1c2ccccc2c(=O)c2c(=O)n(Cc3ccco3)c(-c3ccc(C(C)(C)C)cc3)nc21 returned PGE2 EP2 inh 10, RBBP9 inhibitor -3 and EP2 mod 65*.
COC(=O)c1ccc(NC(=O)CSc2nnc3c(C)cc4ccc(C)c(C)c4n23)cc1 was read as PGE2 EP2 inh 25 and EP2 mod 25.
CCCC(C)C(=O)Nc1ccccc1C(=O)OCC (configuration not stated) was read as ABCG2 block 0, PGE2 EP2 inh 12, RBBP9 inhibitor 2, EP2 mod 19 and ABCB1 block 0.
CCOC(=O)C1=C(N)N2C(=O)C(C)SC2=C(C(=O)OCC)C1c1ccccc1 (configuration not stated) was read as ABCG2 block 6, PGE2 EP2 inh 9, RBBP9 inhibitor -4, EP2 mod 62* and ABCB1 block 3.
`N#Cc1ccc(NC(=O)CSc2nc(N)c(C#N)cc2C#N)cc1` gave PGE2 EP2 inh 43* and EP2 mod -5.
Cc1cc(C)nc(N2CCC(C(=O)NC3CCCCC3C)CC2)n1 (configuration not stated) was read as PGE2 EP2 inh 13 and EP2 mod -34.
For O=C(Nc1nc2ccccc2o1)Nc1ccccc1Cl the results were PGE2 EP2 inh 41* and EP2 mod -43.
Screening COc1ccc2c(Cl)c(C(=O)Nc3ccccc3Cl)sc2c1 returned PGE2 EP2 inh 9 and EP2 mod -11.
